Screening results as filed in PubChem.
A selection: hits, their analogues and other compounds. The true share with any hit is near 2.6%.
PAD4 inh = inhibitors of human PAD4 | Q9UM07 | recombinant PAD4, RCA probe fluorescence polarization | 330,000 compounds, 0.41% hits | inhibition, % at 6.36 µM;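 active = percent inhibition above a cutoff equal to the mean of all tested compounds plus 3 SD, cut at about 15% in these data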;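 also: 0% = PAD4 with RCA probe and DMSO and 100% = probe without PAD4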
Target sequence (Q9UM07 whole entry, looked up): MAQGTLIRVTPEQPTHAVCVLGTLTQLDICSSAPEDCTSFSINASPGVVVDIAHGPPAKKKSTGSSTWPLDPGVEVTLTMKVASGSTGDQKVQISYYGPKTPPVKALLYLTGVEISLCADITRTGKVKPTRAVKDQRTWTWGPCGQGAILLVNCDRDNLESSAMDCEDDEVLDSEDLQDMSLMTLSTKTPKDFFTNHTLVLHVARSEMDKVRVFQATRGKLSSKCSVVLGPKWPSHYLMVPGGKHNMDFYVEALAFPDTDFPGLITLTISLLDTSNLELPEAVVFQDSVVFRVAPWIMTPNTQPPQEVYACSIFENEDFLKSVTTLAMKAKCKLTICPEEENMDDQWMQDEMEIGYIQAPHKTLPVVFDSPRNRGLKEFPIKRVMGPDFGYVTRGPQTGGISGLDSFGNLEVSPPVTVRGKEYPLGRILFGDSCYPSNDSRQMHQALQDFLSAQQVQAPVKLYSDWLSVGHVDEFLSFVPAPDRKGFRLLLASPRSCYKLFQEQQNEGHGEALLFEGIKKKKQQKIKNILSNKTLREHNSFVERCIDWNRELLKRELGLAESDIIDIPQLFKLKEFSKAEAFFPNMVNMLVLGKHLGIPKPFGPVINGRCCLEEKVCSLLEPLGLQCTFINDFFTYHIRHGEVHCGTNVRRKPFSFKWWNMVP
GSTO1 counter = blocks human GSTO1 in RBBP9 counter-screen; P78417; recombinant GSTO1, activity-based probe fluorescence polarization; inhibition, % at 5.96 µM; 300,000 compounds, 1.1% hits; AID 1974;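 active = inhibition above the campaign mean inhibition plus 3 SD, cut at about 35% in these data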;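 also: 0% = GSTO1-1 with DMSO and 100% = wells lacking GSTO1-1 enzyme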
Apaf1 inhib = inhibitors of human Apaf-1 apoptosome. O14727. reconstituted apoptosome caspase-3 activity, DEVD-Rh110 fluorescence. inhibition, % at 20 µM. 330,000 compounds, 0.71% hits; active = inhibition of at least 40% at 20 µM;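 also: plate controls were DMSO wells for no effect and DEVD-CHO caspase inhibitor wells for full effect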
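Material: reconstituted apoptosome with Apaf-1, cytochrome c, caspase-9, procaspase-3, dATP; medium: pH 7.5 Hepes buffer with CHAPS, BSA, DTT; also added: cytochrome c and DEVD-Rh110 substrate; timing: 30 min plus 50 min, RT; signal: Rh110 fluorescence intensity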
PRMT1 FP inh = blocks human protein arginine methyltransferase 1. Q99873. recombinant PRMT1, activity-based probe fluorescence polarization. inhibition, % at 2.79 µM. 370,000 compounds, 1.3% hits. AID 652257;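 active = inhibition above about 21% made by adding two undisclosed values, limit read from the data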
TDP2 inh = TDP2 (human) inhibition, absorbance primary screen; AID 720702; O95551; recombinant TDP2, T5PNP hydrolysis, p-nitrophenol absorbance 415 nm; inhibition, % at 12.8 µM; 370,000 compounds, 0.34% hits;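 active = inhibition above the mean of all tested compounds plus 3 SD, set per campaign, cut at about 25% in these data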;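 also: 0% = DMSO with enzyme and 100% = buffer with substrate but no TDP2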
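Test system: Human TDP2 enzyme | Reagent: 5 mM T5PNP | Compound dosing: 12.8 µM single point, 1% DMSO | Incubation: Enzyme reaction with compound for 2 h at 37 °C | Technique: p-Nitrophenol epi absorbance | Read-out: % inhibition relative to enzyme-containing and enzyme-free wells | Benchmarks: High control without enzyme, low control DMSO plus TDP2 | Replicates: Singlicate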
Apaf-1 inh conf = Apaf-1 inhibition, single-dose confirmed | shares compounds with Apaf1 inhib | 1,800 compounds, 25% hits | reconstituted apoptosome, caspase-3 DEVD-Rh110 fluorescence | inhibition, % at 20 µM;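 active = mean inhibition of at least 40% at 20 µM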;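 also: plate controls were DMSO wells for no effect and DEVD-CHO caspase inhibitor control wells for full effect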
Rh110 interf inh = counter-screen for Apaf-1 inhibitors: fluorescence interference; 1,800 tested, under 10 active; activation (fluorescence interference), % at 20 µM; AID 504615; Rh110 fluorescence interference, quenched caspase reaction; shares compounds with Apaf1 inhib;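 active = signal rise of 40% or more at 20 µM, treated as a fluorescence artifact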
Apaf1 inh interf = shows fluorescence interference in the Apaf-1 inhibitor assay format | shares compounds with Apaf1 inhib | fluorescence interference counterscreen, Apaf-1 assay format | IC50, µM | 460 tested, under 10 active | AID 588538; call rule not given here
* hit, by the source's call; / = not tested or not shown; ! = a repeat was not active.

SMILES	PAD4 inh	GSTO1 counter	Apaf1 inhib	PRMT1 FP inh	TDP2 inh	Apaf-1 inh conf	Rh110 interf inh	others
CS(=O)(=O)c1ccc2nc(NC(=O)c3ccccc3)sc2c1	0	-3	5	4	9	/	/
COc1ccc(N(C(C)=O)S(=O)(=O)c2cccs2)cc1	4	3	2	-2	-8	/	/
O=C(CNc1cccc2ccccc12)N/N=C/c1ccccn1	-3	23	48*	0	7	15	3
COc1cc2c(C#N)c(N3CCCC3)nc(N)c2c(N)n1	-9	4	84*	7	11	49*!	11
CN(C)c1cc(N/N=C/c2ccccc2C(F)(F)F)nc(N(C)C)n1	-9	23	56*	-2	22	51*	0	Apaf1 inh interf=>100
CC1CCC2=NN(C(=O)c3ccco3)C(O)(C(F)(F)F)C2C1 (centres undefined)	-5	0	13	-1	-1	/	/
COc1ccc(NC(=O)Cc2nnc(SCC(=O)c3ccccc3)n2C)cc1	0	4	6	-1	2	/	/
Cc1ccc(S(=O)(=O)Oc2ccc(/C=C(/NC(=O)c3ccccc3)C(=O)NC(C)C(=O)O)cc2)cc1 (centres undefined)	-3	4	1	5	0	/	/
Cc1ccc(C)n1-c1cc([N+](=O)[O-])ccc1-n1ccnc1	-3	6	6	-4	-16	/	/
COC(=O)C[C@@H]1CC[C@@H]2[C@@H](COc3ccc(NC(=O)Nc4cccc(Cl)c4)cc3C(=O)N2C)O1	/	/	/	2	5	/	/
CCC1CCCCN1C(=O)COc1ccc(N(C)S(=O)(=O)c2ccc(C)cc2)cc1 (centres undefined)	-4	-1	51*	2	-10	35	3
O=C1CC(N2CCN(C3CC(=O)N(CCc4ccccc4)C3=O)CC2)C(=O)N1CCc1ccccc1 (centres undefined)	0	7	-1	2	-1	/	/
CC1=NN(C(=S)Nc2ccccc2)C(C)(C)C1	-4	-3	-2	-2	-6	/	/
Cc1ccc(Cn2nnc3c(=O)[nH]c(C4CCN(S(=O)(=O)c5ccc(C)cc5)CC4)nc32)cc1	-6	-10	20	-3	-13	/	/
O=C(NC1CCCCN(Cc2cccc(C(F)(F)F)c2)C1=O)c1cccc([N+](=O)[O-])c1 (centres undefined)	/	/	/	1	0	/	/
Cc1ccc(/C=c2/sc3n(c2=O)CCCN=3)o1	-3	7	4	21	-4	/	/
COc1ccc2nc(N(CCN(C)C)C(=O)c3ccc4ncsc4c3)sc2c1	/	/	/	16	-14	/	/
OCCCCNc1cccc2ccccc12	-11	23	81*	6	2	18	-2
O=C(NNC(=O)c1cccnc1)NC1CCCCC1	-2	3	-12	-3	5	/	/
COc1ccc2c(c1)Cc1sc(NC(=O)c3cccs3)nc1-2	-6	5	87*	-1	16	44*	2	Apaf1 inh interf=>100
O=C(c1cccc(N2C(=O)C3C4C=CC(C4)C3C2=O)c1)N1CCN(c2ccccc2F)CC1 (centres undefined)	-4	0	1	0	-12	/	/
Cc1ccc2[nH]c3c(c2c1)CN(C(=O)CN1CCN(c2cccc(C)c2C)CC1)CC3	-8	-3	43*	21	-8	19	6
COC(=O)C1=C(C)N(Cc2ccccc2)C(=NCc2ccccc2)N[C@H]1c1ccccc1	-3	/	47*	-1	1	13	18
COc1ccc(NC(=O)CCN2CCN(Cc3ccccc3)CC2)c(OC)c1	2	-3	5	-2	-4	/	/
Cc1ccc(CN2CCCCC(NC(=O)c3c(F)cccc3F)C2=O)cc1 (centres undefined)	/	/	/	-2	-3	/	/
SMILES	PAD4 inh	GSTO1 counter	Apaf1 inhib	PRMT1 FP inh	TDP2 inh	Apaf-1 inh conf	Rh110 interf inh	others
COc1ccc(N(C)C(=O)Nc2ccc3c(c2)nnn3C)cc1	-3	0	-7	-2	-15	/	/
O=[N+]([O-])c1ccc2nc(-c3cccnc3)[nH]c2c1	-4	-3	1	1	5	/	/
C=CC[C@@H](Cc1ccc(F)cc1)C(=O)OC[C@H]1CCCN1C(=O)[C@H](CC=C)CC(=O)N[C@H](CO)Cc1ccccc1	-9	/	31	0	-20	/	/
COc1ccc(-c2nc3c(Cl)cc(C(F)(F)F)cn3c2Cc2ccsc2)cc1OC	/	/	/	6	3	/	/
CCOc1ccccc1N1CCN(C(=O)C2c3ccccc3Oc3ccccc32)CC1	-1	5	41*	-6	-10	40*	7	Apaf1 inh interf=>100
COc1ccc(Cn2c(N)c(C#N)c3nc4ccccc4nc32)cc1OC	-19	11	86*	-1	9	10	11
CCOC(=O)c1nn(-c2ccc(C)c(C)c2)c(=O)c2c(N)scc12	-5	18	56*	17	15	41*	11	Apaf1 inh interf=>100
COc1ccccc1C1Nc2cccc3cccc(c23)N1	-9	50*	51*	16	13	31	7
COc1ccccc1-c1c(C#N)c(N)nc2c1CCc1ccccc1-2	-14	18	96*	-1	-6	28	8
Cc1ccc(S(=O)(=O)N2CCN(c3nc(CN4CCCC4)nc4sc(C)c(C)c34)CC2)cc1	0	/	48*	-3	-15	29	15
O=c1[nH]c(C2CCN(S(=O)(=O)c3ccc(C(F)(F)F)cc3)CC2)nc2c1nnn2Cc1ccc(F)cc1	6	-9	41*	-3	14	30	-10
COC(=O)c1cc2c(c3c4cc(C)ccc4n(S(=O)(=O)c4ccc(C)cc4)c13)C(=O)N(C)C2	/	/	/	2	-4	/	/
COc1ccc(C(=O)Cc2ccc3c(c2)OCO3)c(O)c1	-2	-5	-5	-3	7	/	/
CCCc1c(O)nc(SC2CC(=O)N(c3cc(OC)ccc3OC)C2=O)[nH]c1=O (centres undefined)	0	3	-11	5	-7	/	/
CS(=O)(=O)N[C@@H]1C[C@@H]2O[C@@H](CO)CC[C@@H]2O[C@@H]1CCc1ccc(/C=C/c2ccccc2)cc1	/	/	/	-3	6	/	/
Nc1c(C(=O)NCc2ccco2)c2nc3ccccc3nc2n1CCc1ccccc1F	-11	6	61*	5	1	34	18
COC(=O)C(Sc1nc(C)cc(C)c1C#N)c1ccccc1 (centres undefined)	-2	-3	-13	0	-1	/	/
CCN(CC)C(=O)[C@H]1CC(CC(=O)NC/C=C(\C)CCC=C(C)C)C(=O)N2CCc3c([nH]c4ccc(OC)cc34)[C@]12C (some centres undefined)	-1	/	42*	0	-4	24	10
CCC(C)(C)c1ccc(OCCCC[n+]2ccc(C)cc2)c(C(C)(C)CC)c1	0	3	48*	3	1	29	20
CC(=O)Nc1ccc2c(c1)C(N1CC3CCC(CC3)C1)c1ccccc1-2 (centres undefined)	/	/	/	-3	8	/	/
Cc1ccc(-c2nc3ccc(C)cn3c2Cc2ccsc2)cc1	/	/	/	-2	-2	/	/
O=C1c2ccccc2-c2nnc(-c3ccc(O)cc3)cc21	-19	10	91*	-2	-1	11	0
